Assays:
Assay type in all cases: functional
Mus musculus [1] = species: Mus musculus; assay: Ratio of rotarod to Straub-tail activity, which indicates the dose exhibiting muscle relaxant activity versus that producing sedation.
Procedure, shortened: (§1)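 Ratio of rotorod ED50 (po) to Straub tail ED50 (po), both measured in mice with oral dosing. Indicates separation between the muscle-relaxant dose and the sedating dose.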

Rattus norvegicus [2] = assay: Antiinflammatory activity in edema by Carrageenan pleurisy assay by oral administration
Procedure, shortened: (§2)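 Rat carrageenan pleurisy, 3 h. Compounds given orally, with separate read-outs for pleural cell counts and edema. ED50 reported in mg/kg po. Each compound tested two or three times; average variation approximately 10%.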

Mus musculus [3] = assay: Effective dose required for muscle relaxation by oral administration in mouse using Straub-tail (ST) assay.
Procedure, shortened: (§3)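 Mouse morphine-induced Straub tail assay, scoring inhibition of sacro-coccygeus dorsalis contraction. Dosed ip or po, generally at a minimum of three doses with N = 6 animals per dose group.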

Mus musculus [4] = assay: Effective dose required for muscle relaxation by intraperitoneal administration in mouse using Straub-tail (ST) assay; conditions: for ED50: ip; procedure, shortened: as §3
Rattus norvegicus [5] = assay: Antiinflammatory activity in cells using Carrageenan pleurisy assay by oral administration; procedure, shortened: as §2
Mus musculus [6] = assay: Sedation caused by oral administration was estimated using rotarod (RR) assay.
Procedure, shortened: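 Mouse rotorod test for sedation, oral dosing, generally at a minimum of three doses with N = 6 animals per dose group.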

Rattus norvegicus [7] = assay: Antiinflammatory activity in edema by Carrageenan pleurisy assay by oral administration at 20 mg/kg.
Procedure, shortened: (§4)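 Rat carrageenan pleurisy, 3 h. Single oral dose of 20 mg/kg, with separate read-outs for pleural cell counts and edema as percent inhibition. Each compound tested two or three times; average variation approximately 10%.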

Rattus norvegicus [8] = assay: Percent inhibition for analgesic activity by trypsin-induced hyperalgesia assay at 20 mg/kg by oral administration in rats.
Procedure, shortened: (§5)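 Rat trypsin-induced hyperalgesia (mild analgesia). Percent inhibition at a single oral dose of 20 mg/kg. Each compound tested two or three times; average variation approximately 5%.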

Rattus norvegicus [9] = assay: Antiinflammatory activity in cells by Carrageenan pleurisy assay by oral administration at 20 mg/kg.; procedure, shortened: as §4
[10] = Effective dose required to produce analgesic activity in the phalanges algesia assay by oral administration
[11] = Effective dose required to produce analgesic activity in the trypsin hyperalgesia assay by oral administration
Procedure, shortened: (§6)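 Rat trypsin-induced hyperalgesia (mild analgesia) with oral dosing. ED50 reported in mg/kg po. Each compound tested two or three times; average variation approximately 5%.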

[12] = Effective dose required to produce analgesic activity in the adjuvant arthritis hyperalgesia assay by oral administration
Rattus norvegicus [13] = assay: Percent inhibition for analgesic activity by trypsin-induced hyperalgesia assay at 20 mg/kg by oral administration in rats; procedure, shortened: as §5
Mus musculus [14] = assay: (§7) Percent effect profile muscle relaxation at 100 mg/kg by intraperitoneal administration in mouse using Straub-tail (ST) assay; conditions: ip
Procedure, shortened: (§8)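 Mouse morphine-induced Straub tail assay, scoring inhibition of sacro-coccygeus dorsalis contraction. Single ip dose of 100 mg/kg; percent effect reported. Compounds above 50% inhibition were then tested orally.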

Rattus norvegicus [15] = assay: Effective dose required for analgesic activity by trypsin-induced hyperalgesia assay at 20 mg/kg by oral administration in rats; procedure, shortened: as §6
Mus musculus [16] = assay: as §7; conditions: ip; procedure, shortened: as §8; remark: listed apart in the source
Mus musculus [17] = species: Mus musculus; assay: Ratio of rotarod to straub tail activity, which indicates the dose exhibiting muscle relaxant activity versus that producing sedation; procedure, shortened: as §1

Compound | Ratio (Mus musculus [1]) | ED50 (Rattus norvegicus [2]) [mg/kg] | ED50 (Mus musculus [3]) [mg/kg] | ED50 (Mus musculus [4]) [mg/kg] | ED50 (Rattus norvegicus [5]) [mg/kg] | ED50 (Mus musculus [6]) [mg/kg] | inhibition in vivo at 20 mg/kg (Rattus norvegicus [7]) [%] | inhibition in vivo at 20 mg/kg (Rattus norvegicus [8]) [%] | inhibition in vivo at 20 mg/kg (Rattus norvegicus [9]) [%] | inhibition in vivo at 100 mg/kg (Mus musculus [14]) [%] | ED50 (Rattus norvegicus [15]) [mg/kg] | also measured
NC(=O)/C=C1\CCc2ccc(Cl)cc21 | 2 | 33 | 98 | 40 | 27 | 221 | – | – | – | – | – | –
O=C(/C=C/c1cccc(F)c1)NC1CC1 [CINFLUMIDE] | 1.2 | – | 156 | 63 | – | 189 | < 20 | < 20 | < 20 | – | – | –
COc1ccc2c3c1O[C@H]1[C@@H](O)C=C[C@H]4[C@@H](C2)N(C)CC[C@@]341 [CODEINE] | – | – | – | – | – | – | – | – | – | – | – | ED50 [10]: 27 mg/kg; ED50 [11]: 33 mg/kg; ED50 [12]: 25 mg/kg
O=C(/C=C1\CCc2ccc(F)cc21)NC1CCCC1 | – | 11 | – | – | 14 | – | – | – | – | 0 | – | inhibition in vivo at 20 mg/kg (Rattus norvegicus [13]): 6%
NC(=O)/C=C1\CCc2ccc(F)cc21 | 1.6 | 20 | 56 | 22 | 21 | 90 | – | 14 | – | – | 16 | inhibition in vivo at 20 mg/kg (Rattus norvegicus [13]): 60%
NC(=O)/C=C1\CCc2c(F)ccc(F)c21 | 1.6 | – | 56 | – | – | 89 | 67 | 83 | 67 | – | 8 | inhibition in vivo at 100 mg/kg (Mus musculus [16]): 100%
NC(=O)/C=C1\CCc2cc(F)cc(F)c21 | 1.8 | – | 44 | – | – | 81 | 55 | 93 | 54 | 100 | 10 | –
NC(=O)/C=C1\CCc2cc(F)c(F)cc21 | 1.3 | 17 | 64 | – | 13 | 82 | – | – | – | – | 19 | inhibition in vivo at 20 mg/kg (Rattus norvegicus [13]): 62%; inhibition in vivo at 100 mg/kg (Mus musculus [16]): 100%
NC(=O)/C=C1\CCc2ccccc21 | – | – | 108 | 31 | – | 164 | – | 88 | – | – | 9 | Ratio (Mus musculus [17]): 1.5
Cc1cccc2c1CC/C2=C\C(N)=O | – | – | > 100 | – | – | – | 13 | 25 | 15 | – | – | Inhibition (Mus musculus [4]): 100%
NC(=O)/C=C1\CCc2cc(Cl)ccc21 | – | – | – | – | – | – | 29 | 42 | 30 | 0 | 30 | –
CNC(=O)/C=C1\CCc2ccc(F)cc21 | – | – | – | – | – | – | 38 | 58 | 45 | 50 | 25 | –

From ChEMBL document CHEMBL1144887, “Indanylidenes. 1. Design and synthesis of (E)-2-(4,6-difluoro-1-indanylidene)acetamide, a potent, centrally acting muscle relaxant with antiinflammatory and analgesic activity” (J Med Chem, 2003)
